Data taken from PubChem BioAssay.
Calls of active or inactive are those of the source.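 The calls were made as follows, unless noted: active = viability at or below 30% in both replicate assays; inconclusive = viability at or below 30% in just one of the two assays; inactive = the rest.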

Assays:
[1] = reducers of endogenous Her2 protein level, primary screen, SKBR3 breast tumor cells, AlphaScreen, ATP viability (AID 461;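 active = Her2 level under about 52% in both replicate screens, with viability over 70% of control, limit read from the data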;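 as to Her2 level: lower value means less Her2 protein in the cells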;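 as to viability: percent of carrier control wells set as 100% viability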); settings: 18-24 h, measured here: SKBR3 viability, ATP luminescence, at 10 µM
[2] = target: Receptor tyrosine-protein kinase erbB-2 (Homo sapiens) (UniProt P04626); test: as above; settings: 18-24 h, at 10 µM, stronger effect = lower value
[3] = SK-BR-3 cell growth inhibitors, pilot screen, 24 h, human (AID 572;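 active = viability at or below 10% of carrier control in both of two separate runs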;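 also: compound exposure lasted between 18 and 24 h rather than exactly 24 h; 100% = carrier-treated control wells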); settings: SK-BR-3 viability, CellTiter-Glo luminescence, at 10 µM, stronger effect = lower value
[4] = HUVEC growth inhibition – cell-based, human, primary screen (AID 575); settings: HUVEC proliferation, CellTiter-Glo luminescence, 72 h; at 10 µM; stronger effect = lower value;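 also: 100% = median of untreated cell wells with 0.1% DMSO on each plate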
Method in brief: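 System – primary HUVEC, no more than 12 passages · Medium – Low-serum (2% FBS) EBM, supplemented · Times – 72 h exposure, 37 °C, 5% CO2, 30 min RT equilibration · Measured by – luminescent ATP assay · Read-out – % viability relative to median vehicle-well signal on each plate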

[5] = growth inhibitors of H69AR lung tumor, primary screen, human, duplicate replicates (AID 580;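 active = viability at or under a set limit in both replicates, limit being median viability minus 3 SD, cut at about 48% in these data, passing the limit was not always enough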;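 also: 100% = mean luminescence of untreated wells and 0% = no signal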); settings: H69AR lung tumor cells viability, ATP luminescence, 72 h; at 10 µM; stronger effect = lower value
[6] = reversal of MRP1-mediated doxorubicin resistance, pilot screen, H69AR cells, doxorubicin co-treatment (AID 601;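 active = viability loss from added drug above about 55%, and viability with drug at most 40%, in both replicates, limit read from the data, passing the limit was not always enough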); settings: CellTiter-Glo, 72 h, at 10 µM; for differential viability (reversal): stronger effect = higher value
[7] = 384-well plate pilot, post-Golgi transport modulator project, inhibition of yeast transport mutant growth (AID 636; in the data active = inhibition above about 31%); settings: absorbance 615 nm, about 18 h, stronger effect = higher value
[8] = growth suppression of yeast trafficking mutant, preliminary HTS, modulators of trafficking downstream of Golgi apparatus project, 1536-format plate, OD 615 nm (AID 637; in the data active = inhibition above about 30%); settings: yeast transport mutant growth, absorbance 615 nm, 18 h; stronger effect = higher value
[9] = H69AR cells + 2 uM doxorubicin, measured here: viability with 2 uM doxorubicin, stronger effect = lower value
[10] = H69AR cells, compound alone cytotoxicity

Chain of Receptor tyrosine-protein kinase erbB-2 (Homo sapiens) (P04626 whole entry, looked up): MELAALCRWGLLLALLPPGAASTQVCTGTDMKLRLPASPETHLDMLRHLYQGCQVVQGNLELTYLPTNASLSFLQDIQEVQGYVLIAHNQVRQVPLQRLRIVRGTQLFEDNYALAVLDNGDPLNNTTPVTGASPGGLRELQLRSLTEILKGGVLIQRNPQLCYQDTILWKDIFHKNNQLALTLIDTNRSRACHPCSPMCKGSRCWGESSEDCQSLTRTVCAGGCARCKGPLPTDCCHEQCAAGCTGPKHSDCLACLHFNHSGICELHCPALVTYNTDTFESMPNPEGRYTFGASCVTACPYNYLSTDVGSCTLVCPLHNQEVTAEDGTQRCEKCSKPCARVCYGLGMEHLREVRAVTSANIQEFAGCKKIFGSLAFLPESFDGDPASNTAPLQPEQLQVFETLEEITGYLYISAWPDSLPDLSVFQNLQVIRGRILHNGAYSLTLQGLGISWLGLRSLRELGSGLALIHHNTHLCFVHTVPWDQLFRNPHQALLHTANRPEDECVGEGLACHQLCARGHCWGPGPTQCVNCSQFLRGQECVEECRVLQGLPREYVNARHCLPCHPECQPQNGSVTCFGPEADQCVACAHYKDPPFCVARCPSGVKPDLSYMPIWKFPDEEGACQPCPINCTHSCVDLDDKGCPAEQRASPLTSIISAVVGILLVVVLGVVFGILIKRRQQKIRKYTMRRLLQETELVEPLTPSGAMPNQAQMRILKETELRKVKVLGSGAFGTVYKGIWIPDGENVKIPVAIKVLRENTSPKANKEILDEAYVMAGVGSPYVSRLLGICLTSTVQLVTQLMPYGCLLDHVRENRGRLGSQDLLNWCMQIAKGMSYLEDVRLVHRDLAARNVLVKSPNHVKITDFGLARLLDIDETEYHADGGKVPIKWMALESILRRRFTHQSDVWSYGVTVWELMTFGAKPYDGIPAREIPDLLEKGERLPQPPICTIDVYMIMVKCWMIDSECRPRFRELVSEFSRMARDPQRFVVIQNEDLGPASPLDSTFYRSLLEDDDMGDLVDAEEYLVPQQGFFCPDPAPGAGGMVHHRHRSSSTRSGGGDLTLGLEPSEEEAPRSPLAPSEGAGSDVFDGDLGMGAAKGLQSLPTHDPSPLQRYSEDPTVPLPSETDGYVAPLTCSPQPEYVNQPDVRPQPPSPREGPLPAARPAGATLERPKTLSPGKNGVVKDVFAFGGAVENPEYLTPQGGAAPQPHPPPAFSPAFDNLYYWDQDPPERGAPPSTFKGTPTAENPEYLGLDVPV

Structure (SMILES) | viability [1] | Her2 level [2] | viability [3] | viability [4] | viability [5] | differential viability (reversal) ([6]; H69AR cells + 2 uM doxorubicin) | viability [6, 9] | viability [6, 10] | inhibition [7] | inhibition [8]
CN(Cc1ccccc1)Cc1c[nH]c2ccccc12 | 87% | 96.5% (inactive) | 87% (inactive) | 79.7% (inactive) | 89.8% (inactive) | -6.54% (inactive) | 96.3% | 89.8% | -4.61% (inactive) | -1.5% (inactive)
Cc1cccc2cc(CN(Cc3nnnn3Cc3ccccc3)C3CCCC3)c(=O)[nH]c12 | 85% | 72.5% (inactive) | 85% (inactive) | 89.3% (inactive) | 72.9% (inactive) | 31.2% (inactive) | 41.7% | 72.9% | -1.18% (inactive) | -4.55% (inactive)
CCOC(=O)c1c(N)sn(-c2ccccc2)c1=S | 87% | 108% (inactive) | 87% (inactive) | 101% (inactive) | 85.3% (inactive) | -5.28% (inactive) | 90.6% | 85.3% | -0.9% (inactive) | 2.17% (inactive)
CC(=O)c1cccc(N(CC(=O)N2CCCC2)S(C)(=O)=O)c1 | 91.5% | 93% (inactive) | 91.5% (inactive) | 99.3% (inactive) | 99.7% (inactive) | 5.66% (inactive) | 94.1% | 99.7% | -6.67% (inactive) | 0.48% (inactive)
Cc1cc2c(nn1)CCC/C2=N\O | 104% | 99% (inactive) | 104% (inactive) | 123% (inactive) | 95.6% (inactive) | 3.77% (inactive) | 91.8% | 95.6% | -4.47% (inactive) | 6.72% (inactive)
Cn1c(-c2ccccc2)c(CCO)c2ccccc21 | 97% | 78.5% (inactive) | 97% (inactive) | 114% (inactive) | 94.7% (inactive) | -2.71% (inactive) | 97.4% | 94.7% | -0.79% (inactive) | -2.9% (inactive)
CCN(CC)Cc1nc2c(c(=O)[nH]1)C1(CCCCC1)Cc1ccccc1-2 | 87% | 82.5% (inactive) | 87% (inactive) | 93.6% (inactive) | 72.8% (inactive) | -18.9% (inactive) | 91.7% | 72.8% | -5.07% (inactive) | 0.16% (inactive)
COC(=O)c1ccccc1NC(=O)c1ccc(COc2ccccc2)o1 | 71.5% | 106% (inactive) | 71.5% (inactive) | 94.6% (inactive) | 98.3% (inactive) | 0.68% (inactive) | 97.6% | 98.3% | -6.13% (inactive) | -4.1% (inactive)
CCCNC(=O)c1ccccc1C(=O)NCCC | 93.5% | 88.5% (inactive) | 93.5% (inactive) | 103% (inactive) | 90.5% (inactive) | -4.96% (inactive) | 95.5% | 90.5% | 4.16% (inactive) | 18.9% (inactive)
CC(C)(C)n1nc2c(c1NC(=O)COc1ccc(Cl)cc1)CSC2 | 97.5% | 79.5% (inactive) | 97.5% (inactive) | 80.5% (inactive) | 91.4% (inactive) | -10.3% (inactive) | 102% | 91.4% | -5% (inactive) | -0.16% (inactive)
CCN(C(=O)c1cc(Cl)ccc1OC)C1CCCCC1 | 86.5% | 104% (inactive) | 86.5% (inactive) | 101% (inactive) | 83.8% (inactive) | -10.6% (inactive) | 94.4% | 83.8% | -2.86% (inactive) | -2.5% (inactive)
CCOC(=O)c1[nH]c2ccccc2c1NC(=O)c1ccco1 | 102% | 79% (inactive) | 102% (inactive) | 106% (inactive) | 80.3% (inactive) | -2.98% (inactive) | 83.2% | 80.3% | -7.03% (inactive) | 4.33% (inactive)
CCCOc1cc(C)c(S(=O)(=O)N2CCN(C)CC2)cc1C | 89% | 99% (inactive) | 89% (inactive) | 104% (inactive) | 95.2% (inactive) | 2.26% (inactive) | 92.9% | 95.2% | -1.58% (inactive) | 5.41% (inactive)
O=C(Cc1c(O)c2ccccc2[nH]c1=O)NCc1ccc(F)cc1 | 121% | 87.5% (inactive) | 121% (inactive) | 90.5% (inactive) | 91.3% (inactive) | 2.8% (inactive) | 88.5% | 91.3% | -4.87% (inactive) | 10% (inactive)
Cc1ccc(-c2nnc(N(C)C(=O)c3ccccn3)s2)cn1 | 133% | 94.5% (inactive) | 133% (inactive) | 90.9% (inactive) | 103% (inactive) | 20.9% (inactive) | 82.3% | 103% | -6.85% (inactive) | -4.6% (inactive)
CC(C)=CC(=O)Nc1ccc(Br)cc1 | 77.5% | 104% (inactive) | 77.5% (inactive) | 107% (inactive) | 98.2% (inactive) | 6.66% (inactive) | 91.5% | 98.2% | 1.45% (inactive) | -9.35% (inactive)
O=C(Nc1cccnc1)Nc1ccc2c(c1)OCO2 | 102% | 74% (inactive) | 102% (inactive) | 78.1% (inactive) | 82.7% (inactive) | 12.9% (inactive) | 69.8% | 82.7% | -2.24% (inactive) | 6.03% (inactive)
CC(C)C(c1nnnn1CC1CCCO1)N1CCN(Cc2ccc3c(c2)OCO3)CC1 (stereo not given) | 102% | 82.5% (inactive) | 102% (inactive) | 113% (inactive) | 95.3% (inactive) | 4.93% (inactive) | 90.3% | 95.3% | -6.44% (inactive) | -3.97% (inactive)
COC(=O)c1[nH]c2cccc(C)c2c1NC(=O)CN1CCCc2ccccc21 | 77.5% | 92% (inactive) | 77.5% (inactive) | 67.1% (inactive) | 78.8% (inactive) | 2.1% (inactive) | 76.7% | 78.8% | -1.47% (inactive) | 2.79% (inactive)
COC(=O)c1ccc(CSc2nnc(-c3ccncc3)o2)o1 | 110% | 69% (inactive) | 110% (inactive) | 87.8% (inactive) | 100% (inactive) | 4.48% (inactive) | 95.8% | 100% | -4.8% (inactive) | 1.48% (inactive)
CCN(CC)c1ccc(CNc2ccc(Br)cn2)cc1 | 108% | 92.5% (inactive) | 108% (inactive) | 106% (inactive) | 90.7% (inactive) | -14.7% (inactive) | 105% | 90.7% | -0.66% (inactive) | -3.11% (inactive)
Cc1nc2scc(-c3cccs3)c2c(=O)n1-n1cccc1 | 92% | 107% (inactive) | 92% (inactive) | 82.3% (inactive) | 99.3% (inactive) | 14.4% (inactive) | 84.8% | 99.3% | -1.79% (inactive) | -7.83% (inactive)
Cc1nnc(NCCc2ccccc2)n(N)c1=O | 107% | 104% (inactive) | 107% (inactive) | 120% (inactive) | 94.1% (inactive) | -3.7% (inactive) | 97.8% | 94.1% | -0.4% (inactive) | -9.03% (inactive)
O=C(C1CCN(S(=O)(=O)Cc2ccccc2)CC1)N1CCN(c2ncccn2)CC1 | 83% | 108% (inactive) | 83% (inactive) | 115% (inactive) | 112% (inactive) | 22.3% (inactive) | 90% | 112% | -0.39% (inactive) | -2.36% (inactive)
COc1cc(CN2CCN(C(=O)CC(C)C)CC2)cc(OC)c1O | 114% | 93.5% (inactive) | 114% (inactive) | 103% (inactive) | 102% (inactive) | 5.74% (inactive) | 96.8% | 102% | -1.04% (inactive) | -4.6% (inactive)
Cc1ccc(S(=O)(=O)CC(=O)N2CCCCCC2)cc1 | 85.5% | 100% (inactive) | 85.5% (inactive) | 78.1% (inactive) | 92.7% (inactive) | 1.99% (inactive) | 90.7% | 92.7% | -5% (inactive) | -6.07% (inactive)
COC(=O)c1cccc(Oc2nc3c(c(=O)n(C)c(=O)n3C)n2C(C)C)c1 | 80.5% | 84% (inactive) | 80.5% (inactive) | 79.6% (inactive) | 79.6% (inactive) | -20.9% (inactive) | 101% | 79.6% | -2.93% (inactive) | 2% (inactive)
COc1cc(-c2nnc(SCC(=O)c3ccc(C)cc3)o2)cc(OC)c1OC | 90% | 97.5% (inactive) | 90% (inactive) | 64.8% (inactive) | 74.5% (inactive) | -19.7% (inactive) | 94.2% | 74.5% | -1.45% (inactive) | 0.16% (inactive)
O=C1NC2=C(C(=O)CCC2)C(c2ccc3ncccc3c2)N1 (stereo not given) | 106% | 91% (inactive) | 106% (inactive) | 115% (inactive) | 98.4% (inactive) | 12.6% (inactive) | 85.8% | 98.4% | -1.64% (inactive) | 1.9% (inactive)
